High-throughput results deposited in PubChem BioAssay by several laboratories.
MC4R antag cAMP – MC4R antagonists of cAMP signaling, primary screen, cell-based, TR-FRET, antagonist arm of biased-ligand search; MC4R-expressing cells, MTII-stimulated cAMP, LANCE TR-FRET; inhibition, % at 6.5 µM; Melanocortin receptor 4 (Homo sapiens), P32245; AID 540295, 2011; actives 0.48% (n = 360,000);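 active = inhibition above its plate's cutoff, the mean of tested wells on that plate plus 3 SD, cut at about 29% in these data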
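system = U2OS cells with stable human MC4R expression | also added = Melanotan II challenge after compound preincubation | dosing = one concentration, 6.5 µM nominal | incubation = compound 30 min, challenge 1 h, detection 1 h | measured by = TR-FRET with Eu-cAMP and labeled anti-cAMP, 671 nm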
EBI2 antag – EBI2 receptor antagonists, beta-arrestin recruitment, primary screen, cell-based, luminescence, 7a,25-OHC stimulation, uHTS; actives 0.81% (n = 360,000); G-protein coupled receptor 183 (Homo sapiens), P32249; inhibition, % at 5 µM; 7a,25-OHC stimulated; AID 651636, 2012; in the data active = inhibition above about 38%;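 note: enzyme fragment complementation signal reports receptor beta-arrestin coupling in cells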
Target sequence (P32249 whole entry, looked up, the tested form may be a part): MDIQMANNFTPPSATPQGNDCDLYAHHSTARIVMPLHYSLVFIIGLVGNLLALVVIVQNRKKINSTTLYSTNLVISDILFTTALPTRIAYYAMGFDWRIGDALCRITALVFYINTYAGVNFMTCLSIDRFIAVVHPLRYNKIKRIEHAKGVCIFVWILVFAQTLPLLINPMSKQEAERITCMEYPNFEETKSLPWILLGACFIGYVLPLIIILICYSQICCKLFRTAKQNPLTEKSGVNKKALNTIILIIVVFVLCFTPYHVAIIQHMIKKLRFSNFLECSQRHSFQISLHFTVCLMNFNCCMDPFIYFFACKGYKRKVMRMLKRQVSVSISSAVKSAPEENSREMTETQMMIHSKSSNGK
HTR2A ag – mouse Htr2a agonists via beta-arrestin recruitment, primary screen, cell-based, luminescence | activation, % at 7.6 µM | 5-hydroxytryptamine receptor 2A (Mus musculus), P35363 | CHO-K1 mHTR2A beta-arrestin complementation; percent of 30 µM serotonin response | actives 0.66% (n = 360,000);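 active = activation above a run cutoff, the mean activation of all tested compounds plus 3 SD, cut at about 14% in these data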
MC4R ag barr – MC4R agonists recruiting beta-arrestin, primary screen, cell-based, luminescence, agonist arm of biased-ligand search; Melanocortin receptor 4 (Homo sapiens), P32245; U2OS MC4R beta-arrestin complementation; percent of melanotan II response, DMSO zero; activation, % at 8.9 µM; actives 0.98% (n = 360,000); AID 540308, 2011;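 active = activation above a per-plate cutoff, the mean activation of sample wells on that plate plus 3 SD, cut at about 8% in these data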
cAMP nonselect – nonselective cAMP signaling inhibitors, parental cells, counter-screen for MC4R biased antagonist project, cell-based, TR-FRET, U2OS, forskolin, triplicate | shares compounds with MC4R antag cAMP | LANCE TR-FRET | inhibition, % at 6.5 µM | actives 26% (n = 1,600);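 active = mean inhibition over triplicates above the low-control well mean plus 3 SD, set per campaign, cut at about 13% in these data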;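 note: signal is single emission at 671 nm which falls as cellular cAMP rises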
MC4R cAMP antag – MC4R cAMP antagonists, retest, confirmation, cell-based, TR-FRET; shares compounds with MC4R antag cAMP; MC4R-expressing cells, MTII-stimulated cAMP; inhibition, % at 6.5 µM; actives 27% (n = 1,600); in the data active = inhibition above about 29%
Numbers stand for hits. Only some compounds are listed: those with a hit (about 2.8% of all), similar ones and a draw of the others.

CCc1nnc(NC(=O)c2nc(S(=O)(=O)Cc3ccc(C)cc3)ncc2Cl)s1 was read as MC4R antag cAMP 31, EBI2 antag inactive, HTR2A ag inactive, MC4R ag barr inactive, cAMP nonselect 23 and MC4R cAMP antag 39.
COc1ccc(C(=O)NNC(=O)CSc2nnc(C(C)C)n2C)cc1 was read as MC4R antag cAMP inactive, EBI2 antag inactive, HTR2A ag inactive and MC4R ag barr inactive.
For CCc1nnc(NC(=O)c2nc(S(=O)(=O)Cc3cccc(C)c3)ncc2Cl)s1 the results were MC4R antag cAMP 39, EBI2 antag inactive, HTR2A ag inactive, MC4R ag barr inactive, cAMP nonselect 20 and MC4R cAMP antag 32.
For CCOc1ccccc1NC(=O)Cn1cnc2c(cnn2-c2ccc(C)c(C)c2)c1=O the results were MC4R antag cAMP inactive, EBI2 antag inactive, HTR2A ag inactive and MC4R ag barr inactive.
For COc1cccc(C=Nc2cc(C)cc(C)c2)c1O the results were MC4R antag cAMP inactive, EBI2 antag inactive, HTR2A ag inactive and MC4R ag barr inactive.
For OC(c1ccccc1)c1ncc(-c2ccc(Cl)cc2)[nH]1 (stereo not given) the results were MC4R antag cAMP inactive, EBI2 antag inactive, HTR2A ag inactive and MC4R ag barr inactive.
Screening COc1ccccc1N1CCN(C(=O)CCCNC(=O)Cn2cnc3sc(C)c(C)c3c2=O)CC1 returned MC4R antag cAMP 33, EBI2 antag inactive, HTR2A ag inactive, MC4R ag barr inactive, cAMP nonselect inactive and MC4R cAMP antag inactive.
`CCC1CCCCN1S(=O)(=O)c1ccc(NC(=O)c2nc(S(C)(=O)=O)ncc2Cl)cc1` (stereo not given) gave MC4R antag cAMP 83, EBI2 antag inactive, HTR2A ag inactive, MC4R ag barr inactive, cAMP nonselect inactive and MC4R cAMP antag 66.
`C=CCN1C(c2cccc(C(F)(F)F)c2)=CS/C1=C(\C#N)c1nnc(N2CCOCC2)n1-c1ccccc1` gave MC4R antag cAMP inactive, EBI2 antag inactive, HTR2A ag inactive and MC4R ag barr inactive.
COc1ccc([C@H]2N[C@]3(CCCN(Cc4ccc(Br)cc4)C3=O)[C@H]3C(=O)N(C)C(=O)[C@@H]23)cc1 was read as MC4R antag cAMP inactive, EBI2 antag inactive, HTR2A ag inactive and MC4R ag barr inactive.
`COC(=O)c1sccc1NC(=S)Nc1ccc(F)cc1F` gave MC4R antag cAMP 30, EBI2 antag inactive, HTR2A ag inactive, MC4R ag barr inactive, cAMP nonselect inactive and MC4R cAMP antag inactive.
For Cc1cc(C(=O)COC(=O)C2=NN(c3ccccc3)C(=O)CC2)c(C)n1CC(F)(F)F the results were MC4R antag cAMP 30, EBI2 antag inactive, HTR2A ag inactive, MC4R ag barr inactive, cAMP nonselect inactive and MC4R cAMP antag inactive.
Screening O=C(CSc1ncccn1)NCC1CCCO1 (stereo not given) returned MC4R antag cAMP inactive, EBI2 antag inactive, HTR2A ag inactive and MC4R ag barr inactive.
For Cc1ccc2cccc(Oc3ccc([N+](=O)[O-])cc3[N+](=O)[O-])c2n1 the results were MC4R antag cAMP inactive, EBI2 antag inactive, HTR2A ag inactive and MC4R ag barr inactive.
`COc1cc2c(cc1OC)C(c1ccc(Cl)cc1)=NCC2` gave MC4R antag cAMP inactive, EBI2 antag inactive, HTR2A ag inactive and MC4R ag barr inactive.
Screening N#Cc1c(N)[nH]c2ccc(Sc3ccccc3)cc12 returned MC4R antag cAMP inactive, EBI2 antag inactive, HTR2A ag inactive and MC4R ag barr inactive.
For O=C(NCCN1C(=O)S/C(=C\c2ccc(Cl)c([N+](=O)[O-])c2)C1=O)C1=COCCO1 the results were MC4R antag cAMP 29, EBI2 antag inactive, HTR2A ag inactive, MC4R ag barr inactive, cAMP nonselect inactive and MC4R cAMP antag inactive.
